In ChEMBL document CHEMBL4196148, “Antibacterial Prenylated Isoflavonoids from the Stems of Millettia extensa” (2018):
Converted amounts (≈) assume the structure as drawn. The source made the active and inactive calls. The calls are words filed in the database; no cut-off is given here.

What was measured:
Bacillus subtilis [1] = assay: Antibacterial activity against Bacillus subtilis TISTR 008 by 2-fold serial dilution method; assay type: functional, Bacillus spizizenii
Procedure, shortened: (§1)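 MICs determined following Clinical and Laboratory Standards Institute recommendations, reported in μg/mL.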

[2] = tested on: Staphylococcus epidermidis; assay: Antibacterial activity against Staphylococcus epidermidis ATCC 12228 by 2-fold serial dilution method; assay type: functional; procedure, shortened: as §1
Staphylococcus aureus [3] = assay: Antibacterial activity against Staphylococcus aureus TISTR 1466 by 2-fold serial dilution method; assay type: functional; procedure, shortened: as §1
Salmonella typhimurium = assay: Antibacterial activity against Salmonella typhimurium TISTR 781 by 2-fold serial dilution method; assay type: functional, Salmonella enterica subsp. enterica serovar Typhimurium; procedure, shortened: as §1
Pseudomonas aeruginosa = assay: Antibacterial activity against Pseudomonas aeruginosa TISTR 292 by 2-fold serial dilution method; assay type: functional; procedure, shortened: as §1
[4] = tested on: Staphylococcus epidermidis; assay: Antibacterial activity against Staphylococcus epidermidis ATCC 12228 at >128 ug/ml by 2-fold serial dilution method; assay type: functional, organism-based; procedure, shortened: as §1
Staphylococcus aureus [5] = assay: Antibacterial activity against Staphylococcus aureus TISTR 1466 at >128 ug/ml by 2-fold serial dilution method; assay type: functional, organism-based; procedure, shortened: as §1
Bacillus subtilis [6] = assay: Antibacterial activity against Bacillus subtilis TISTR 008 at >128 ug/ml by 2-fold serial dilution method; assay type: functional, organism-based; conditions: Bacillus spizizenii; procedure, shortened: as §1

Compound	MIC (Bacillus subtilis [1]) [µg/mL]	MIC [2] [µg/mL]	MIC (Staphylococcus aureus [3]) [µg/mL]	MIC (Salmonella typhimurium; Salmonella enterica) [µg/mL]	MIC (Pseudomonas aeruginosa) [µg/mL]	Activity [4]	Activity (Staphylococcus aureus [5])	Activity (Bacillus subtilis [6])	MIC (Salmonella typhimurium; Salmonella enterica subsp. enterica serovar Typhimurium) [µg/mL]
CC(C)=CCc1c2c(c(O)c3c(=O)c(-c4ccc(O)cc4O)coc13)C=CC(C)(C)O2	2 (≈ 4.76 µM)	2 (≈ 4.76 µM)	2 (≈ 4.76 µM)	128 (≈ 304 µM)	128 (≈ 304 µM)				
CC(C)=CCc1c2c(c3occ(-c4ccc(O)cc4O)c(=O)c3c1O)C=CC(C)(C)O2	2 (≈ 4.76 µM)	2 (≈ 4.76 µM)	2 (≈ 4.76 µM)	128 (≈ 304 µM)	128 (≈ 304 µM)				
CC(C)=CCOc1ccc(-c2coc3cc4c(c(O)c3c2=O)C=CC(C)(C)O4)cc1				128 (≈ 316 µM)	128 (≈ 316 µM)	inactive	inactive	inactive	
COc1cc(OC)c(-c2coc3cc4c(c(O)c3c2=O)C=CC(C)(C)O4)cc1OC				128 (≈ 312 µM)	128 (≈ 312 µM)	inactive	inactive	inactive	
Oc1ccc2c(c1)OC[C@H]1c3cc4c(cc3O[C@@H]21)OCO4 [MAACKIAIN]				128 (≈ 450 µM)	128 (≈ 450 µM)	inactive	inactive	inactive	
CC(C)=CCOc1ccc(-c2coc3cc4c(c(O)c3c2=O)C=CC(C)(C)O4)c(O)c1				128 (≈ 304 µM)	128 (≈ 304 µM)	inactive	inactive	inactive	
CN[C@H](CC(C)C)C(=O)N[C@H]1C(=O)N[C@@H](CC(N)=O)C(=O)N[C@H]2C(=O)N[C@H]3C(=O)N[C@H](C(=O)N[C@H](C(=O)O)c4cc(O)cc(O)c4-c4cc3ccc4O)[C@H](O)c3ccc(c(Cl)c3)Oc3cc2cc(c3O[C@@H]2O[C@H](CO)[C@@H](O)[C@H](O)[C@H]2O[C@H]2C[C@](C)(N)[C@H](O)[C@H](C)O2)Oc2ccc(cc2Cl)[C@H]1O [VANCOMYCIN]	0.25 (≈ 0.173 µM)	0.25 (≈ 0.173 µM)	0.25 (≈ 0.173 µM)						
CC(C)=CCc1c2c(c(O)c3c(=O)c(-c4ccc(O)c(O)c4)coc13)C=CC(C)(C)O2 [AURICULASIN]	8 (≈ 19 µM)	4 (≈ 9.51 µM)	4 (≈ 9.51 µM)	128 (≈ 304 µM)	128 (≈ 304 µM)				
GENTAMICIN					2				0.25
CC(C)=CCc1c2c(c(O)c3c(=O)c(-c4ccc(O)cc4)coc13)C=CC(C)(C)O2 [WARANGALONE]	2 (≈ 4.94 µM)	4 (≈ 9.89 µM)	2 (≈ 4.94 µM)	128 (≈ 316 µM)	128 (≈ 316 µM)				
CC(C)=CCC1=C(O)c2c(occ(-c3ccc(O)cc3O)c2=O)C(CC=C(C)C)(CC=C(C)C)C1=O	2 (≈ 4.08 µM)	2 (≈ 4.08 µM)	2 (≈ 4.08 µM)	128 (≈ 261 µM)	128 (≈ 261 µM)				
C=C(C)[C@@H]1Cc2c(cc(O)c3c2O[C@H]2COc4cc(OC)c(OC)cc4[C@H]2C3=O)O1				128 (≈ 312 µM)	128 (≈ 312 µM)	inactive	inactive	inactive	
